pEC50: −log10 of the molar value. Calls of active or inactive are those of the source. No cut-off for these calls is given here.
Key:
Hepatitis B virus [1] = assay: Antiviral activity against Hepatitis B virus infected in human HepA2 cells assessed as inhibition of viral surface antigen production after 2 days by enzyme immunoassay; assay type: functional, organism-based; conditions: for pEC50: HepA2, 48 h
Summary of the method: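 HepA2 cells (HepG2 transfected with two tandem HBV genome repeats, secreting HBsAg) were seeded at 3 × 10^4 per well (96-well) or 1 × 10^5 per well (24-well) in DMEM with 10% FCS for 24 h. They were washed twice with PBS pH 7.0 and treated with graded concentrations in serum-free DMEM for 48 h. Medium HBsAg was measured by enzyme immunoassay. EC50 is the concentration giving 50% of untreated HBsAg. Mean ± S.D., n = 3.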

[2] = Cytotoxicity against human HepA2 cells after 2 days by MTT assay; assay type: cell-based
Summary of the method: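 HepA2 cells were seeded in DMEM with 10% FCS, attached for 24 h, washed with PBS pH 7.0, and then exposed to various compound concentrations in serum-free DMEM for 48 h. Viable cell number in each well was then determined by MTT assay.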

Hepatitis B virus [3] = assay: Antiviral activity against Hepatitis B virus infected in human HepA2 cells assessed as inhibition of viral core promoter activity at 3 uM after 24 hrs by luciferase reporter gene assay; conditions: HepA2, 24 h
Hepatitis B virus [4] = assay: Antiviral activity against Hepatitis B virus infected in human 1.3ES2 cells assessed as reduction of middle/major HBsAg mRNA level after 48 hrs by Northern blot analysis; assay type: functional, organism-based
Summary of the method: (§1)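 1.3ES2 cells were grown to confluence in DMEM with 10% FCS, then switched to serum-free DMEM containing compound (0, 1.0 or 5.0 µM) for 48 h. Total RNA was extracted by phenol/guanidinium isothiocyanate, denatured in 2.2 M formaldehyde and run on a 1.2% agarose formaldehyde gel. It was blotted to nylon and probed with a 32P full-length HBV probe. The 3.5 kb and 2.4/2.1 kb bands were normalized to GAPDH.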

Hepatitis B virus [5] = assay: Antiviral activity against Hepatitis B virus infected in human HepA2 cells assessed as inhibition of viral core promoter activity at 0.03 uM after 24 hrs by luciferase reporter gene assay; conditions: HepA2, 24 h
Hepatitis B virus [6] = assay: Antiviral activity against Hepatitis B virus infected in human 1.3ES2 cells assessed as reduction of HBeAg mRNA and pregenomic RNA level after 48 hrs by Northern blot analysis; assay type: functional, organism-based; summary of the method: as §1
Hepatitis B virus [7] = assay: Antiviral activity against Hepatitis B virus infected in human HepA2 cells assessed as inhibition of viral core promoter activity after 24 hrs by luciferase reporter gene assay
Hepatitis B virus [8] = assay: Antiviral activity against Hepatitis B virus infected in human 1.3ES2 cells assessed as inhibition of viral DNA replication after 72 hrs by RT-PCR analysis; assay type: functional, organism-based
Summary of the method: (§2)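 1.3ES2 cells (HepG2 clone stably carrying a 1.3-fold HBV ayw genome) were seeded in 100 mm dishes, then exposed to compound (0, 1.0 or 5.0 µM) in serum-free DMEM for 72 h. Virion-associated HBV DNA in the medium was quantified by real-time PCR against a plasmid standard curve (10^3–10^7 copies), with 45 cycles of 95 °C 12 s and 54 °C 20 s. Mean ± S.D., n = 3.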

Hepatitis B virus [9] = assay: Antiviral activity against Hepatitis B virus infected in human 1.3ES2 cells assessed as reduction of large HBsAg mRNA level after 48 hrs by Northern blot analysis; assay type: functional, organism-based; summary of the method: as §1
Hepatitis B virus [10] = assay: Antiviral activity against Hepatitis B virus infected in human 1.3ES2 cells assessed as inhibition of viral DNA replication at 5 uM after 72 hrs by RT-PCR analysis; assay type: functional, organism-based; summary of the method: as §2
Hepatitis B virus [11] = assay: Antiviral activity against Hepatitis B virus infected in human 1.3ES2 cells assessed as reduction of viral RNA level at 5 uM after 48 hrs by Northern blot analysis; assay type: functional, organism-based; summary of the method: as §1

SMILES	pEC50 (Hepatitis B virus [1])	CC50 at 48 h [2] [µM]	further results
O=C(O)CN1Cc2c(cc3ccc4c(c3c2-c2ccc3c(c2)OCO3)OCO4)C1=O	< 5.22	> 12.5	
O=C1OCc2cc3ccc4c(c3c(-c3ccc(O)c(O)c3)c21)OCO4	5.47	> 12.5	
O=C1OCc2c1cc1ccc3c(c1c2-c1ccc2c(c1)OCO2)OCO3 [HELIOXANTHIN]			inhibition at 3 µM (Hepatitis B virus [3]): 30%
CCCCCC(=O)OCc1cc2ccc3c(c2c(-c2ccc(O)c(O)c2)c1COC(=O)CCCCC)OCO3	< 4.90	> 12.5	
CCCCCC(=O)OCc1cc2ccc3c(c2c(-c2ccc4c(c2)OCO4)c1CO)OCO3	5.72	> 12.5	
COc1ccc(-c2c3c(cc4ccc5c(c24)OCO5)C(=O)OC3)cc1OC(C)=O	7.22	> 12.5	Activity (Hepatitis B virus [4]): Dose-dependent effect; inhibition at 0.03 µM (Hepatitis B virus [5]): 40%; Activity (Hepatitis B virus [6]): Dose-dependent effect; inhibition (Hepatitis B virus [7]): Dose-dependent effect; inhibition (Hepatitis B virus [1]): Dose-dependent effect; inhibition (Hepatitis B virus [8]): Dose-dependent effect; Activity (Hepatitis B virus [9]): Dose-dependent effect
CC(=O)Oc1cc(-c2c3c(cc4ccc5c(c24)OCO5)C(=O)OC3)ccc1OCCCCCCCCC#N	< 4.90	> 12.5	
COc1cc(-c2c3c(cc4ccc5c(c24)OCO5)C(=O)OC3)ccc1OC(C)=O	< 5.22	> 12.5	inhibition (Hepatitis B virus [10]): inactive; Activity (Hepatitis B virus [11]): inactive
CCCCCC(=O)OCc1cc2ccc3c(c2c(-c2ccc(OC)c(O)c2)c1COC(=O)CCCCC)OCO3	5.48	> 12.5	
CCCCCOC(=O)CN1Cc2c(cc3ccc4c(c3c2-c2ccc3c(c2)OCO3)OCO4)C1=O	< 4.90	3.05	
COc1ccc(-c2c3c(cc4ccc5c(c24)OCO5)C(=O)OC3)cc1OC	< 5.22		
COc1ccc(-c2c(COC(C)=O)c(COC(C)=O)cc3ccc4c(c23)OCO4)cc1OC(C)=O	6.19	> 12.5	
COc1cc(-c2c(COC(C)=O)c(COC(C)=O)cc3ccc4c(c23)OCO4)ccc1O	< 4.90	> 12.5	
OCc1cc2ccc3c(c2c(-c2ccc(O)c(O)c2)c1CO)OCO3	< 4.90	> 12.5	
CCCCCC(=O)OCc1cc2ccc3c(c2c(-c2ccc(O)c(OC)c2)c1COC(=O)CCCCC)OCO3	< 4.90	> 12.5	
N#CCCN1Cc2c(cc3ccc4c(c3c2-c2ccc3c(c2)OCO3)OCO4)C1=O	< 5.22	> 12.5	
COc1cc(-c2c(CO)c(CO)cc3ccc4c(c23)OCO4)ccc1O	5.56	> 12.5	
CCCCCC(=O)OCc1cc2ccc3c(c2c(-c2ccc(OC)c(OC)c2)c1CO)OCO3	< 4.90	> 12.5	
COc1ccc(-c2c(CO)c(CO)cc3ccc4c(c23)OCO4)cc1O	6.17	> 12.5	
CC(=O)OCc1cc2ccc3c(c2c(-c2ccc(OC(C)=O)c(OC(C)=O)c2)c1COC(C)=O)OCO3	< 4.90	> 12.5	
COc1ccc(-c2c3c(cc4ccc5c(c24)OCO5)COC3=O)cc1O	5.76	> 12.5	

SMILES	pEC50 (Hepatitis B virus [1])	CC50 at 48 h [2] [µM]	further results
COc1cc(-c2c(CO)c(COC(C)=O)cc3ccc4c(c23)OCO4)ccc1O	< 4.90	> 12.5	
O=C1OCc2c1cc1ccc3c(c1c2-c1ccc2c(c1)OC(F)(F)O2)OCO3	6.42	> 12.5	
COc1cc(-c2c(COC(C)=O)c(COC(C)=O)cc3ccc4c(c23)OCO4)ccc1OC(C)=O	5.56	> 12.5	
CCCCCC(=O)OCc1cc2ccc3c(c2c(-c2ccc4c(c2)OCO4)c1COC(=O)CCCCC)OCO3	5.72	> 12.5	
COc1ccc(-c2c(CO)c(COC(C)=O)cc3ccc4c(c23)OCO4)cc1O	6.31	> 12.5	
COc1cc(-c2c3c(cc4ccc5c(c24)OCO5)C(=O)OC3)ccc1O		> 12.5	
COc1cc(-c2c3c(cc4ccc5c(c24)OCO5)COC3=O)ccc1O	5.40	> 12.5	
COC(=O)CN1Cc2c(cc3ccc4c(c3c2-c2ccc3c(c2)OCO3)OCO4)C1=O	6.07	> 12.5	
CC(=O)OCc1cc2ccc3c(c2c(-c2ccc(O)c(OC(C)=O)c2)c1COC(C)=O)OCO3	< 4.90	> 12.5	
COc1ccc(-c2c(CO)c(COC(C)=O)cc3ccc4c(c23)OCO4)cc1OC	5.43	> 12.5	
O=C1c2cc3ccc4c(c3c(-c3ccc5c(c3)OCO5)c2CN1CCO)OCO4	< 5.22	> 12.5	
CCCCCC(=O)OCc1cc2ccc3c(c2c(-c2ccc(OC)c(O)c2)c1CO)OCO3	5.71	> 12.5	
CC(=O)OCc1cc2ccc3c(c2c(-c2ccc4c(c2)OCO4)c1CO)OCO3		> 12.5	
N#Cc1cc2ccc3c(c2c(-c2ccc4c(c2)OCO4)c1C#N)OCO3	< 5.22	> 12.5	
CCCCCC(=O)OCc1cc2ccc3c(c2c(-c2ccc(OC)c(OC(=O)CCCCC)c2)c1COC(=O)CCCCC)OCO3	< 4.90	> 12.5	
COc1ccc(-c2c(CO)c(CO)cc3ccc4c(c23)OCO4)cc1OC	< 4.90	> 12.5	
N#CCCCCCCCCOc1ccc(-c2c3c(cc4ccc5c(c24)OCO5)C(=O)OC3)cc1O	< 4.90	> 12.5	
CC(=O)OCc1cc2ccc3c(c2c(-c2ccc(O)c(O)c2)c1COC(C)=O)OCO3	< 4.90	> 12.5	
CCCCCCCCOC(=O)CN1Cc2c(cc3ccc4c(c3c2-c2ccc3c(c2)OCO3)OCO4)C1=O	< 5.22	> 12.5	
COc1ccc(-c2c(COC(C)=O)c(COC(C)=O)cc3ccc4c(c23)OCO4)cc1OC	5.52	> 12.5	

— ChEMBL document CHEMBL2375279, “Synthesis and biological evaluation of helioxanthin analogues” (Bioorg Med Chem, 2013)
